Read-outs that look alike come from different tables or passages of the source.
Assays:
Theileria equi [1] = assay: In vitro growth inhibitory assay of Theileria equi in MASP culture; assay type: cell-based; conditions: for in vitro growth inhibition versus control well: p < 0.05; for morphological changes observed in treated parasites: in vitro treatment, at 96 h, Giemsa-stained smears; for IC50: read-out: IC50 value for growth inhibition of T. equi
Method in brief: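 T. equi-infected horse RBCs from MASP culture, diluted to 1% parasitaemia with uninfected ELISA-negative horse RBCs. Medium: M199 with 40% equine serum, antibiotics and 200 μM hypoxanthine. Test compounds at 1–200 μM or 125–1000 nM, triplicate wells, 96 h at 37 °C under 5% CO2/3% O2; drug medium renewed every 24 h. Percent parasitaemia followed over time; IC50 by curve fitting; two-way ANOVA with Bonferroni (p < 0.05).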

Theileria equi [2] = assay: Viability test; assay type: cell-based
Method in brief: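 After 96 h exposure in the growth assay, treated or untreated infected RBCs were moved into drug-free complete medium with fresh uninfected horse RBCs. Cultured a further 72 h at 37 °C under micro-aerophilic gas, with medium replaced every 24 h. Parasite recrudescence/viability was scored on Giemsa-stained blood smears.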

horse RBCs = assay: In vitro haemolytic assay; assay type: cell-based
[3] = In vitro cytotoxicity assay; assay type: cell-based, horse; conditions: horse, PHA-stimulated horse PBMCs
horse PBMCs = assay: In vitro cytotoxicity assay; assay type: cell-based
[4] = 48 h, 72 h and 96 h, 250 nM–1000 nM

Row | SMILES | in vitro growth inhibition versus control well (Theileria equi [1]; 24 h, 750 and 1000 nM) | in vitro growth inhibition versus control well (Theileria equi [1]; [4]) | morphological changes observed in treated parasites (Theileria equi [1]) | IC50 (Theileria equi [1]; 96 h of culture) [nM] | parasite multiplication in the viability test (Theileria equi [2]; after 96 h treatment with 500 nM–1000 nM) | haemolytic activity on horse RBCs (horse RBCs; highest concentration of 2000 μM) | in vitro growth inhibition versus control well (Theileria equi [1]; 24 h, 100 μM and 200 μM) | in vitro growth inhibition versus control well (Theileria equi [1]; 48 h, 72 h and 96 h, 5 μM–200 μM) | IC50 (Theileria equi [1]; Theileria equi, 96 h) [nM] | parasite multiplication in the viability test (Theileria equi [2]; after 96 h treatment with 50 μM–200 μM) | CC50 at 24 h [3] [mM] | Specific selective index (SSI) with respect to host's PBMC (horse PBMCs; CC50 on horse PBMCs / IC50 on T. equi) | cytotoxicity to horse PBMCs (horse PBMCs; highest concentration 1000 μM, 24 h) | haemolytic activity on horse RBCs (horse RBCs; 10 μM–2000 μM, 90 min) [%] | Specific selective index (SSI) with respect to host's RBC (horse RBCs; CC50 on horse RBCs / IC50 on T. equi) | in vitro growth inhibition versus control well (Theileria equi [1]; 24 h, 500, 750 and 1000 nM) | parasite multiplication in the viability test (Theileria equi [2]; after 96 h treatment with 750 nM and 1000 nM)
1 | CCCCCCCCCCCC[N+](C)(C)C.[Br-] [DDTAB, dodecyl trimethyl ammonium bromide] | significant difference | significant (p < 0.05) growth inhibition | devoid of internal structures, showing pycnotic and degenerative appearances | 470 | failed to multiply further | more |  |  |  |  |  |  |  |  |  |  | 
2 | C[N+](C)(C)CCCCCCCCCC[N+](C)(C)C [DMB, Decamethonium bromide] |  |  | devoid of internal structures, showing pycnotic and degenerative appearances |  |  |  | significant difference | significant (p < 0.05) growth inhibition | 14000 | failed to multiply further | 7.2 | 514.50 | less than 10% | < 3 | 16035.38 |  | 
3 | CCCCCCCCCC[N+](C)(C)C.[Br-] [DTAB, Decyl trimethyl ammonium bromide] |  | significant (p < 0.05) growth inhibition | devoid of internal structures, showing pycnotic and degenerative appearances | 558 |  |  |  |  |  |  |  |  |  | < 3 |  | significant difference | failed to multiply further
